Bioassay records: PubChem BioAssay, several laboratories
Compounds with a hit are over-represented: about 2% of the library has one in this group of screens.
eIF4H FP inh: inhibitors of RNA binding by human eIF4H. Q15056. actives 0.94% (n = 290,000). inhibition, % at 35 µM. eIF4H fluorescence polarization binding assay;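 further: calls also rest on retests at 20 µM and on dose response follow-up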
MLLE-PAM2 inh: blocks PAM2 peptide binding to the PABP1 MLLE domain | P11940 | GST-MLLE / FITC-PAM2 fluorescence polarization | inhibition, % at 20 µM | actives 0.36% (n = 360,000); in the data active means inhibition above about 35%, passing the limit was not always enough
Target sequence (P11940 whole entry, looked up, the tested form may be a part): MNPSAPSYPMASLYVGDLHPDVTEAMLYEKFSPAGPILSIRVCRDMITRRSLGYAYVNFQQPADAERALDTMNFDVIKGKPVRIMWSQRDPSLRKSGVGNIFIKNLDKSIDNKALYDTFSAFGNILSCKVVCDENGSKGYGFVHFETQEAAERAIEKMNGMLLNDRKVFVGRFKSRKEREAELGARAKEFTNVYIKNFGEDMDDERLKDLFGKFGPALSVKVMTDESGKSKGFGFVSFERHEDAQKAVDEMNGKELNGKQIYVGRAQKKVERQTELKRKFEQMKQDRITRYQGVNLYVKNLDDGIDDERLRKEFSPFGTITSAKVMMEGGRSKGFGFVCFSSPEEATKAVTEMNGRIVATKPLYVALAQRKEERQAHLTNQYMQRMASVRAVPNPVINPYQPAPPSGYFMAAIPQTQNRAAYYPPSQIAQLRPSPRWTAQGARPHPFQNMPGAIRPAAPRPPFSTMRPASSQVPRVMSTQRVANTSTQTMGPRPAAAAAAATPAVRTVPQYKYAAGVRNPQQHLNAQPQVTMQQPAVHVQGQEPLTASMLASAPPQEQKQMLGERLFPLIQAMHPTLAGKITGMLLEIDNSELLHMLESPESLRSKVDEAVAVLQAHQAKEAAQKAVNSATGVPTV
NS3 helicase inh: HCV NS3 helicase inhibition; NS3 helicase DNA unwinding, Cy5 molecular beacon fluorescence; inhibition, % at 10.9 µM; actives 0.56% (n = 290,000);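 active means inhibition above the mean of all tested compounds plus 3 SD, set per campaign, cut at about 35% in these data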
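Material: hepatitis C virus NS3 helicase domain fragment enzyme; measured by: Cy5 fluorescence, 0 and 60 min reads; control set: DMSO and thioflavine S; incubation: 60 min unwinding reaction at 25 °C after ATP addition; read-out basis: % inhibition from 60/0 min fluorescence ratio, DMSO 0%, thioflavine S 100%; repeats: singlicate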
PABP polyA inh: blocks human PABP binding to poly(A) RNA; fluorescence polarization; inhibition, % at 35 µM; actives 1% (n = 290,000); AID 2014;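 further: calls also rest on retests at 20 µM and on dose response follow-up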
core dimer inh: blocks dimerization of HCV core protein. TR-FRET GST/Flag-core106 dimerization, 1536-well. AID 1899. inhibition, % at 5 µM. actives 0.33% (n = 300,000);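 active means inhibition above the mean of all tested compounds plus 3 SD, set per screening campaign, cut at about 45% in these data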
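assay system = GST-tagged and Flag-tagged HCV core protein residues 1-106 | controls = unlabelled core106 and no-GST-core106 wells | incubation = compound-protein-antibody incubation 4 h at 22.5 °C | probe or stimulus = Eu donor and XL665 acceptor anti-tag antibodies | read-out = % inhibition based on acceptor/donor emission ratio | signal = TR-FRET 671 and 617 nm emission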
FID counter: counter-screen for HCV NS3 helicase inhibitors: DNA intercalator displacement; DNA fluorescent intercalator displacement, fluorescence; actives 0.17% (n = 290,000); AID 1845; inhibition, % at 7.9 µM; in the data active means inhibition above about 37%;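 further: higher means more ethidium bromide displaced from hairpin DNA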
Of the large screens only hits and unclear results are named; the others gave an inactive call. Unless noted, how the calls were made is not given here.

CCC(CC)c1nnc(NC(=O)CS(=O)(=O)c2ccc(C)cc2)s1	none
C/C(=N\NC(=O)CSc1nnc(C)s1)c1ccc(Cl)cc1	none
O=C1CCCC(O)=C1N=Nc1ccc2c(c1)OCO2	none
CC(C)c1ccc(S(=O)(=O)/N=C2/C=C(Sc3ncn[nH]3)C(=O)c3ccccc32)cc1	none
Cc1ccc(S(=O)(=O)CC(=O)Nc2nnc(C(C)(C)C)s2)cc1	MLLE-PAM2 inh 38
Cc1sc(NC(=O)CSc2n[nH]c(N)n2)c(C#N)c1C	none (no result: eIF4H FP inh, NS3 helicase inh, PABP polyA inh, core dimer inh, FID counter)
O=C(/C=C/[C@H]1O[C@@H](n2cnc3c(NC(=O)c4ccccc4)ncnc32)[C@H](O)[C@@H]1O)NCCc1ccc(F)cc1	none (no result: eIF4H FP inh, NS3 helicase inh, PABP polyA inh, core dimer inh, FID counter)
Cc1c(NC(=O)Oc2ccccc2)sc(=S)n1C	MLLE-PAM2 inh 39
CN(C)CCCN(C(=O)c1ccc(S(=O)(=O)N2CCCCC2)cc1)c1nc2cc3c(cc2s1)OCO3	FID counter 38
Oc1ccc(/C=N/NC(=S)Nc2cccnc2)cc1	MLLE-PAM2 inh 38
Cc1cccc(C)c1NC(=O)COC(=O)[C@@H]1CCCN1C(=O)c1cccs1	none (no result: eIF4H FP inh, NS3 helicase inh, PABP polyA inh, core dimer inh, FID counter)
Cc1cccc(OCC(=O)NNC(=O)c2ccc3nc[nH]c3c2)c1	none (no result: eIF4H FP inh, NS3 helicase inh, PABP polyA inh, core dimer inh, FID counter)
CC(C)(CS(=O)(=O)[O-])NC(=O)CC[N+](C)(C)CCO	eIF4H FP inh 88, PABP polyA inh 51
CCCCn1c(NC(=S)Nc2ccccc2)nc2ccccc21	MLLE-PAM2 inh 40
COc1ccc(-c2nnc(SCC(=O)NC3CC3)o2)cc1	none (no result: eIF4H FP inh, NS3 helicase inh, PABP polyA inh, core dimer inh, FID counter)
Cc1ccc(-n2ncc3c2CC(C)(C)CC3NC(=O)CCc2cccnc2)cc1 (centres undefined)	none (no result: core dimer inh)
Cc1ccc(OCC(=O)N2CCN(S(=O)(=O)c3ccccc3)CC2)c([N+](=O)[O-])n1	eIF4H FP inh inconclusive, PABP polyA inh 104.0
COc1cc(NC(=O)Nc2cccn3nc(COCCO)nc23)cc(OC)c1OC	none (no result: eIF4H FP inh, NS3 helicase inh, PABP polyA inh, core dimer inh, FID counter)
Cc1ccc(S(=O)(=O)/N=C2/C=C(Sc3ncn[nH]3)C(=O)c3ccccc32)cc1	MLLE-PAM2 inh 50
Nn1c(SCC(=O)NC(=O)NCc2ccco2)nnc1-c1ccc(OC(F)F)cc1	core dimer inh 78.9
C/C=C(\C)C(=O)Nc1cccc(C2=NOC3(C2)C[C@@H](C(N)=O)N(C(=O)c2ccccc2C(=O)c2ccccc2)C3)c1 (some centres undefined)	none (no result: NS3 helicase inh, FID counter)
CC(=O)c1c(C(C)=O)c(C)n(-c2cccc3cccnc23)c1C	PABP polyA inh 3.8
C#CCOCCOCCOCCNc1nc(N2CCN(C(=O)[C@H]([C@@H](C)CC)n3cc([C@@H](N)CC(C)C)nn3)CC2)nc(N2CCN(C(=O)[C@H](CCCCN)n3cc([C@@H](N)CC(C)C)nn3)CC2)n1	eIF4H FP inh 55.4, PABP polyA inh 49.4, FID counter 37.5 (no result: MLLE-PAM2 inh)
CCN1CCN(c2ccc(S(=O)(=O)N3CCCCC3)cc2NC(=O)/C=C/c2cccc(OC)c2OC)CC1	FID counter 38
O=C(NCc1cccnc1)c1cc(C2CCCN(C(=O)c3cccs3)C2)on1 (centres undefined)	none (no result: eIF4H FP inh, NS3 helicase inh, PABP polyA inh, core dimer inh, FID counter)
CCn1c(C)c(C(C)=O)c(N2CCN(c3ccccc3)CC2)nc1=S	eIF4H FP inh 128, PABP polyA inh 120
COc1ccc2c(c1)Cc1sc(NC(C)=O)nc1-2	MLLE-PAM2 inh 37
COc1cc(OC)cc(C(=O)N[C@H](C(=O)OCC(=O)Nc2ccc3c(c2)OCO3)C(C)C)c1	none (no result: eIF4H FP inh, NS3 helicase inh, PABP polyA inh, core dimer inh, FID counter)
CCC(=O)OC1(C)C(=O)C2=COC(c3ccc(OC)cc3)=CC2=C(Br)C1=O (centres undefined)	eIF4H FP inh inconclusive, PABP polyA inh inconclusive (no result: NS3 helicase inh, FID counter)
CC(=O)c1c(N2CCOCC2)nc(=S)n(-c2ccccc2)c1C	MLLE-PAM2 inh 45
Cc1cc(OCC(=O)OCC(=O)NC2CCS(=O)(=O)C2)ccc1Cl (centres undefined)	none (no result: eIF4H FP inh, NS3 helicase inh, PABP polyA inh, core dimer inh, FID counter)
CN1CCN(c2nc3cc(N4CCOCC4)ccc3s2)CC1	none (no result: eIF4H FP inh, NS3 helicase inh, PABP polyA inh, core dimer inh, FID counter)
COc1ccc(-c2cc3ccccc3n2CC(O)Cn2nc(C)cc2C)cc1 (centres undefined)	eIF4H FP inh 78, PABP polyA inh 107
CCOC(=O)C(C)Sc1nnc(Cc2cc(=O)[nH]c(=O)[nH]2)n1-c1ccc(Cl)cc1 (centres undefined)	MLLE-PAM2 inh 45
[O-]/[N+](=C/c1ccc(F)cc1)c1ccc(Cl)cc1	MLLE-PAM2 inh 42.0
CC1(C)CC(=O)C=C(c2ccc(-c3ccc(OC(F)(F)F)cc3)cc2)C1=O	none (no result: eIF4H FP inh, NS3 helicase inh, PABP polyA inh, core dimer inh, FID counter)
COc1cc(C(=S)N2CCCCC2)ccc1O	MLLE-PAM2 inh 38.1
CN(C)c1ccc(C(CNS(=O)(=O)c2ccc([N+](=O)[O-])cc2)N2CCCC2)cc1 (centres undefined)	none (no result: eIF4H FP inh, NS3 helicase inh, PABP polyA inh, FID counter)
Cc1ccc(S(=O)(=O)/C(C#N)=C/c2c(N3CCOCC3)nc3c(C)cccn3c2=O)cc1	eIF4H FP inh inconclusive, PABP polyA inh inconclusive
Cc1c(NC(=S)NC(=O)C(C)(C)C)cccc1[N+](=O)[O-]	eIF4H FP inh active, PABP polyA inh 120
CCOC(=O)c1sc(=S)n(-c2ccccc2Cl)c1SC	MLLE-PAM2 inh 39
CCCCc1ccc(-c2csc(/C(C#N)=C\c3ccco3)n2)cc1	eIF4H FP inh 55.2
Cc1ccc(-c2cc(-c3ccccc3Cl)c(C#N)c(N)n2)o1	eIF4H FP inh 66, PABP polyA inh 64
CC[n+]1c(C)sc2sc3ccccc3c21	PABP polyA inh 55 (no result: MLLE-PAM2 inh)
O=C(/C=C/c1ccc(Cl)cc1)Nc1nccs1	eIF4H FP inh active (no result: core dimer inh)
O=C(NC(=S)Nc1cccc2c(O)cccc12)c1ccccc1[N+](=O)[O-]	eIF4H FP inh 75, PABP polyA inh 34
Cc1ccc(/C=C2\C(=O)Nc3ccccc32)o1	eIF4H FP inh 87, PABP polyA inh 1.4
O=C(COC(=O)CNC(=O)c1ccccc1)NC(=O)NC1CCCCC1	none (no result: eIF4H FP inh, NS3 helicase inh, PABP polyA inh, core dimer inh, FID counter)
CC1CCN(C(=O)CN2C(=O)NC(c3ccccc3)(c3ccccc3)C2=O)CC1	none (no result: eIF4H FP inh, NS3 helicase inh, PABP polyA inh, core dimer inh, FID counter)
COc1ccc(OCc2cc(C(=O)O)c(C)o2)cc1	eIF4H FP inh inconclusive, PABP polyA inh 48 (no result: MLLE-PAM2 inh)
COc1ccc(OC)c(C2CC(=O)N3CN(c4ccccc4)CSC3=C2C#N)c1 (centres undefined)	none
